Measured values pooled from the literature.
Each line is one published result; the experiments were not run side by side.
Cell line: MCF7
Effect on: cell growth or viability

The viability of `O=C(Nc1cccc(-c2cn(Cc3ccc(Cl)cc3)nn2)c1)Nc1ccccc1Br` is reported as 69.6% (CCK-8; 50 µM, 72 h).
With `CCNc1nc2ccc(-c3c/c(=N\c4ccccc4NC(=O)CCN)c4ccccc4o3)cc2o1` the inhibition was 3.78% (CCK-8; 1 µM).
For `COc1ccc(NC(=O)NCc2cn(Cc3ccc(C)cc3)nn2)cc1`, the viability was 97.7% (CCK-8; 50 µM, 48 h).
The inhibition of `Nc1nc2ccc(-c3c/c(=N\c4ccccc4NC(=O)CCN4CCOCC4)c4ccccc4o3)cc2o1` is reported as 7.35% (CCK-8; 1 µM).
For `COc1ccc(C=NNC(=O)c2nc3ccccc3s2)cc1OS(C)(=O)=O`, the cell death was 32.3% (MTT; 100 µM, 48 h).
`COc1cccc2c1C(=O)c1c(O)c3c(c(O)c1C2=O)C[C@@](O)(C(=O)CO)C[C@@H]3O[C@H]1C[C@H](N)[C@H](O)[C@H](C)O1` gave an IC50 of 5.17 µM (MTT; 48 h).
For `COc1ccc(NC(=O)Nc2ccc(-c3cn(Cc4ccc(Br)cc4)nn3)cc2)cc1`, the viability was 105% (CCK-8; 50 µM, 72 h).
With `C[C@H](Nc1ccc2c(c1)OCCn1cc(N3C(=O)OC[C@H]3C(F)F)nc1-2)C(N)=O` the EC50 was 0.129 µM (ATP luminescence; 5 days).
`Cc1n[nH]c2ccc3nc(-c4ccc(C(=O)NCCN(C)C)cc4)c4c(c3c12)CCCCC4` gave a GI50 of 5.25 µM (72 h).
`C[C@H](N)C(=O)Nc1ccccc1/N=c1\cc(-c2ccc3c(c2)OCO3)oc2ccccc12` gave an inhibition of 8.48% (CCK-8; 1 µM).
The viability of `COc1ccc(NC(=O)NCc2cn(Cc3ccc(Cl)cc3)nn2)cc1` is reported as 90.6% (CCK-8; 50 µM, 48 h).
`Cc1n[nH]c2ccc3nc(-c4ccc(C(=O)NCCN(C)C)cc4)c4c(c3c12)CCCC4` has a GI50 of 2.4 µM (72 h).
With `O=C(Nc1ccc(Cl)cc1)Nc1cccc(-c2cn(Cc3ccc(Cl)cc3)nn2)c1` the viability was 98.2% (CCK-8; 50 µM, 72 h).
The inhibition of `COCCC(=O)Nc1ccccc1/N=c1\cc(-c2ccc3nc(N)oc3c2)oc2ccccc12` is reported as 7.99% (CCK-8; 1 µM).
`COc1ccc(NC(=O)Nc2ccc(-c3cn(Cc4cccc(Cl)c4)nn3)cc2)cc1` has a viability of 95.4% (CCK-8; 50 µM, 48 h).
The cell death of `CCCS(=O)(=O)Oc1cc(C=NNC(=O)c2nc3ccccc3s2)ccc1OC` is reported as 26.3% (MTT; 100 µM, 48 h).
`CC(C)(C)c1cc(NC(=O)Nc2ccc(-c3cn4c(n3)sc3cc(OCCN5CCOCC5)ccc34)cc2)no1` has a GI50 of greater than 10 µM (72 h).
`O=C(NCc1cn(Cc2ccc(Br)cc2)nn1)Nc1ccc(Cl)cc1` gave a viability of 89.8% (CCK-8; 50 µM, 48 h).
`NCCC(=O)Nc1cccc(/N=c2\cc(-c3ccc4c(c3)OCO4)oc3ccccc23)c1` has an inhibition of 15.7% (CCK-8; 1 µM).
For `COc1ccc(NC(=O)Nc2cccc(-c3cn(Cc4ccccc4C)nn3)c2)cc1`, the viability was 94.8% (CCK-8; 50 µM, 48 h).
`CCOc1ccc(-c2cc(C(=O)O)c(-c3ccc(Cl)cc3)o2)cc1` has an EC50 of 170 µM (MTT; 48 h).
`COc1ccc2/c(=N/c3ccccc3NC(=O)N3CCOCC3)cc(-c3ccc4c(c3)OCCO4)oc2c1` has an inhibition of 7.65% (CCK-8; 1 µM).
`COc1ccc(NC(=O)Nc2cccc(-c3cn(Cc4cccc(Cl)c4)nn3)c2)cc1` has a viability of 103% (CCK-8; 50 µM, 48 h).
`NCC(=O)Nc1ccccc1/N=c1\cc(-c2ccc3c(c2)OCO3)oc2c([N+](=O)[O-])cccc12` has an inhibition of 11.7% (CCK-8; 1 µM).
With `O=C(Nc1ccc(-c2cn(Cc3ccc(Br)cc3)nn2)cc1)Nc1ccccc1Br` the viability was 92.9% (CCK-8; 50 µM, 48 h).
With `COc1ccc(NC(=O)Nc2cccc(-c3cn(Cc4ccc(Cl)cc4)nn3)c2)cc1` the viability was 100% (CCK-8; 50 µM, 48 h).
For `Cc1n[nH]c2ccc3nc(-c4ccc(C(=O)NCCN(C)C)cc4F)c4c(c3c12)CCCCC4`, the GI50 was 5.72 µM (72 h).
The viability of `COc1ccc(NC(=O)NCc2cn(Cc3ccc(Br)cc3)nn2)cc1` is reported as 89.2% (CCK-8; 50 µM, 72 h).
The viability of `O=C(Nc1cccc(-c2cn(Cc3ccc(Br)cc3)nn2)c1)Nc1ccccc1Br` is reported as 89.7% (CCK-8; 50 µM, 48 h).
`O=c1[nH]cc(F)c(=O)[nH]1` has a cell death of 71.2% (MTT; 100 µM, 48 h).
`O=C(NCc1cn(Cc2cccc(Cl)c2)nn1)Nc1ccc(Cl)cc1` has a viability of 82% (CCK-8; 50 µM, 48 h).
`CCc1nc(C(N)=O)c(Nc2ccc(N3CCC(N4CCN(C)CC4)CC3)c(OC)c2)nc1NC1CCOCC1` gave a GI50 of 0.406 µM (72 h).
For `O=C(Nc1ccc(Cl)cc1)Nc1ccc(-c2cn(Cc3cccc(Cl)c3)nn2)cc1`, the viability was 91.8% (CCK-8; 50 µM, 48 h).
`NCCC(=O)Nc1ccc(/N=c2\cc(-c3ccc4c(c3)OCO4)oc3ccccc23)cc1` gave an inhibition of 6.42% (CCK-8; 1 µM).
`CCCS(=O)(=O)Oc1ccc(C=NNC(=O)c2nc3ccccc3s2)cc1` gave a cell death of 46.6% (MTT; 100 µM, 48 h).
`O=C(NCc1cn(Cc2ccc(Br)cc2)nn1)Nc1ccccc1Br` has a viability of 80.2% (CCK-8; 50 µM, 72 h).
